From PMC6489498 (Inorganic chemistry, 2017)
Like-named read-outs stand apart in the source and are kept apart here.

Columns and labels:
[1] = MBP hydroxyl pKa from pH-dependent optical spectra; type: physicochemical
CoCA = type: physicochemical, bovine; conditions: calculated from first addition (3.75 μM MBP) to 38 μM CoCA; thione coordinated
Outline: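 UV-vis titration of 38 μM CoCA with MBP in 50 mM phosphate, pH 7.5. ΔA of protonated and deprotonated bands converted to concentrations using the εOH–εO− difference, then to mole fractions vs MBP added. Effective pKa calculated from the first addition (3.75 μM), […]. Shift expressed relative to the free-MBP hydroxyl pKa.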

ZnCA = conditions: with ZnCA; ref 7 (Martin, et al); cited from earlier work
[2] = solution of the free MBP, pH varied (UV-vis optical spectra)

| pKa [1] | pKa [1, 2] | effective pKa (CoCA) | deprotonated form present at physiological pH ([1]; expected from pKa) | Compound | Ki (ZnCA) |
| --- | --- | --- | --- | --- | --- |
| 9 | ~9 | 8.3 | – | Cc1occc(=S)c1O [TM, 3-hydroxy-2-methyl-4H-pyran-4-thione] | 1400 µM |
| 8.3 | ~8.3 | 7.6 | ~ 15% | Cc1cc(=S)c(O)co1 [ATM, 5-hydroxy-2-methyl-4H-pyran-4-thione] | 650 µM |
| 9.5 | ~9.5 | 8.4 | – | Oc1coccc1=S [TPMA, 3-hydroxy-4H-pyran-4-thione] | 1100 µM |
